Where only a bound is given, the exact number is not on record here.

As a reminder, the IC50 is the point on the concentration scale where inhibition reaches its midpoint.

Data set [1] can be described thus: DPPH free radical scavenging assay. In outline:
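Methanolic test compound at 0.2–1.0 μg/mL was mixed with 0.004% methanolic DPPH and kept in the dark for 30 min. Absorbance was read at 517 nm. Compound solution without DPPH served as blank and DPPH alone as control. Percent inhibition was derived from absorbance with and without antioxidant. Each measurement was repeated three times.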
A general note: DPPH is a stable violet radical that fades when it is reduced.

Data set [2] deals with diabetic mice. Nature of the data set: Blood glucose levels in diabetic mice. It counts as in vivo. As to conditions: LOQ = 20 mM. In outline: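 Male mice (about 20 ± 2 g) were randomised into eight groups (n = 5). After an 18 h fast, diabetes was induced with a single ip alloxan dose of 50 mg/kg in 0.5 mL, and diabetic animals served as positive control. Test compound was given ip in 0.5 mL for 1 week, with saline as negative control. Cardiac blood was drawn under diethyl ether, and serum (600g, 15 min) was assayed for glucose. Triplicate; mean ± SD; Kruskal–Wallis, p < 0.05.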

For data set [3], the system named is diabetic mice. Nature of the data set: Hematological study in vivo. As to conditions: ip; for Alb / Chlst / Cr / TG / UA: serum. In outline: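 Alloxan-diabetic male mice (single 50 mg/kg ip after 18 h fast; n = 5 per group) received test compound ip for 1 week, with a saline group as control. Cardiac blood was drawn under diethyl ether into 10% EDTA for automated haematology (RBC, WBC, Hb, MCV, MCH, MCHC, PLT, RDW, HCT) and into plain tubes. Serum (600g, 15 min) was assayed for albumin, uric acid, glucose, triglyceride and cholesterol. Triplicate; mean ± SD; Kruskal–Wallis.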

For data set [4] the following is noted: read-out: IC50, inhibition of CuSO4-induced oxidation of human LDL; cited from earlier work.

In the case of `O=C1O[C@H]([C@@H](O)CO)C(O)=C1O` [AA, Ascorbic Acid, reference compound], the “Inhibition percent (%), DPPH scavenging” value in data set [1] (conc. 0.2 μg mL^–1) is listed as 53.13 ± 0.7%; in data set [1] (conc. 0.4 μg mL^–1), 61.22 ± 0.7%; in data set [1] (conc. 0.6 μg mL^–1), 69.18 ± 1%; in data set [1] (conc. 0.8 μg mL^–1) it was 88.47 ± 0.9%; in data set [1] (conc. 1.0 μg mL^–1) it was 98.03 ± 2%.

With `Cc1nn(-c2ccccc2)c(Cl)c1C1Nc2ccccc2C(=O)N1c1ccccc1` (stereo not drawn) [Compound 4g, 2-(5-Chloro-3-methyl-1-phenyl-1H-pyrazol-4-yl)-3-phenyl-2,3-dihydroquinazolin-4(1H)-one], the “Inhibition percent (%), DPPH scavenging” value in data set [1] (conc. 0.2 μg mL^–1) is on record as 20.71 ± 0.2%; in data set [1] (conc. 0.4 μg mL^–1), 20.32 ± 0.2%; in data set [1] (conc. 0.6 μg mL^–1), 20.51 ± 0.1%; in data set [1] (conc. 0.8 μg mL^–1) it was 21.16 ± 0.1%; in data set [1] (conc. 1.0 μg mL^–1), 20.62 ± 0.5%. Further, the “Mean blood glucose level” value in the data set with diabetic mice [2] (conc. 0.3 mM) is reported as 65 ± 2 mM; in the data set on diabetic mice [2] (conc. 0.5 mM) it was 27 ± 1 mM.

With `Cc1ccc(N2C(=O)c3ccccc3NC2c2c(C)nn(-c3ccccc3)c2Cl)cc1` (stereo not drawn) [Compound 4h, 2-(5-Chloro-3-methyl-1-phenyl-1H-pyrazol-4-yl)-3-(p-tolyl)-2,3-dihydroquinazolin-4(1H)-one], in data set [1] (conc. 0.2 μg mL^–1), the “Inhibition percent (%), DPPH scavenging” value was determined as 11.42 ± 0.03%. Moreover, in data set [1] (conc. 0.4 μg mL^–1), the “Inhibition percent (%), DPPH scavenging” value worked out at 11.44 ± 0.02%. The “Inhibition percent (%), DPPH scavenging” value in data set [1] (conc. 0.6 μg mL^–1) worked out at 11.46 ± 0.02%. Also, the “Inhibition percent (%), DPPH scavenging” value in data set [1] (conc. 0.8 μg mL^–1) came to 11.48 ± 0.04%. Further, in data set [1] (conc. 1.0 μg mL^–1), the “Inhibition percent (%), DPPH scavenging” value was found to be 11.50 ± 0.07%. Further, in the data set with diabetic mice [3] (dose 0.3 mM), the HB turned out to be 14.5 ± 0.1 g/dL, the HCT worked out at 37.1 ± 0.1%, the MCH is on record as 15.8 ± 0.1 ρg and the MCHC turned out to be 44.0 ± 0.2 g/dL. Further, in the data set with diabetic mice [3] (dose 0.3 mM), the MCV worked out at 40.9 μm^3, the RBC was 9.05 10^6/mm^3, the RDW turned out to be 21.8 ± 0.03% and the WBC was 5.3 10^3/mm^3. For the same molecule, in the data set with diabetic mice [3] (dose 0.3 mM), the Alb is 2.7 ± 0.04 g/dL, the Chlst was 64 ± 3.2 mg/dL, the Cr is given as 0.41 ± 0.05 mg/dL and the TG amounted to 127 ± 1.5 mg/dL. The molecule also returned a UA with diabetic mice [3] (dose 0.3 mM) of 61 ± 3 µM. Also, in the data set with diabetic mice [3] (dose 0.5 mM), the HB was 14.2 ± 0.25 g/dL, the HCT turned out to be 37.9 ± 0.1%, the MCH is on record as 15.5 ± 0.23 ρg and the MCHC is 41.2 ± 0.1 g/dL. Besides, in the data set on diabetic mice [3] (dose 0.5 mM), the MCV turned out to be 40.1 μm^3, the RBC is on record as 9.92 10^6/mm^3, the RDW worked out at 23.6 ± 0.02% and the WBC is on record as 5.6 10^3/mm^3. Further, in the data set on diabetic mice [3] (dose 0.5 mM), the Alb worked out at 2.7 ± 0.02 g/dL, the Chlst came to 58 ± 6 mg/dL, the Cr was 0.4 ± 0.05 mg/dL and the TG came to 109 ± 0.7 mg/dL. Further, the UA in the data set on diabetic mice [3] (dose 0.5 mM) came to 62 ± 1.5 µM. Further, the “Mean blood glucose level” value with diabetic mice [2] (conc. 0.3 mM) is reported as 44 ± 1 mM. Also, in the data set with diabetic mice [2] (conc. 0.5 mM), the “Mean blood glucose level” value came out at 22 ± 1 mM.

On to `Cc1nn(-c2ccccc2)c(Cl)c1C1Nc2ccccc2C(=O)N1c1ccc(O)cc1` (stereo not drawn) [Compound 4i, 2-(5-Chloro-3-methyl-1-phenyl-1H-pyrazol-4-yl)-3-(4-hydroxyphenyl)-2,3-dihydroquinazolin-4(1H)-one], for which the “Inhibition percent (%), DPPH scavenging” value turned out to be 80.07 ± 0.77% in data set [1] (conc. 0.2 μg mL^–1); 81.18 ± 0.5% in data set [1] (conc. 0.4 μg mL^–1); 83.9 ± 0.1% in data set [1] (conc. 0.6 μg mL^–1); 85.62 ± 0.3% in data set [1] (conc. 0.8 μg mL^–1); 86.47 ± 0.27% in data set [1] (conc. 1.0 μg mL^–1). For the same molecule, the “Mean blood glucose level” value in the data set with diabetic mice [2] (conc. 0.3 mM) was 44 ± 1 mM; in the data set with diabetic mice [2] (conc. 0.5 mM), “<LOQ”.

As to `Cc1nn(-c2ccccc2)c(Cl)c1C1Nc2ccccc2C(=O)N1c1ccc(Cl)cc1` (stereo not drawn) [Compound 4j, 2-(5-Chloro-3-methyl-1-phenyl-1H-pyrazol-4-yl)-3-(4-chlorophenyl)-2,3-dihydroquinazolin-4(1H)-one], the “Inhibition percent (%), DPPH scavenging” value in data set [1] (conc. 0.2 μg mL^–1) was 79.9 ± 0.9%. Also, the “Inhibition percent (%), DPPH scavenging” value in data set [1] (conc. 0.4 μg mL^–1) was determined as 87.68 ± 0.7%. The “Inhibition percent (%), DPPH scavenging” value in data set [1] (conc. 0.6 μg mL^–1) turned out to be 93.58 ± 1%. Also, the “Inhibition percent (%), DPPH scavenging” value in data set [1] (conc. 0.8 μg mL^–1) turned out to be 99.37 ± 0.7%. Further, the “Inhibition percent (%), DPPH scavenging” value in data set [1] (conc. 1.0 μg mL^–1) came to 102 ± 2%. For the same molecule, in the data set on diabetic mice [3] (dose 0.3 mM), the HB was 14.8 ± 0.34 g/dL, the HCT is given as 38.6 ± 0.1%, the MCH is 15.7 ± 0.2 ρg and the MCHC was determined as 38.6 ± 0.2 g/dL. Besides, in the data set with diabetic mice [3] (dose 0.3 mM), the MCV was 40.2 μm^3, the PLT is listed as 1350 10^3/mm^3, the RBC is recorded as 9.34 10^6/mm^3 and the RDW was found to be 22.5 ± 0.01%. For the same molecule, in the data set on diabetic mice [3] (dose 0.3 mM), the WBC is reported as 7.6 10^3/mm^3, the Alb amounted to 2.9 ± 0.02 g/dL, the Chlst came to 66 ± 1.4 mg/dL and the Cr came out at 0.41 ± 0.07 mg/dL. In addition, in the data set on diabetic mice [3] (dose 0.3 mM), the TG came out at 123 ± 3 mg/dL and the UA is 65 ± 2 µM. For the same molecule, in the data set on diabetic mice [3] (dose 0.5 mM), the HB was 14.8 ± 0.3 g/dL, the HCT came to 39.6 ± 0.08%, the MCH was 15.5 ± 0.03 ρg and the MCHC was found to be 38.2 ± 0.1 g/dL. Besides, in the data set with diabetic mice [3] (dose 0.5 mM), the MCV is 39.9 μm^3, the PLT was 1326 10^3/mm^3, the RBC is listed as 9.17 10^6/mm^3 and the RDW is given as 22.2 ± 0.02%. Besides, in the data set on diabetic mice [3] (dose 0.5 mM), the WBC is on record as 8 10^3/mm^3, the Alb is 2.8 ± 0.01 g/dL, the Chlst is recorded as 62 ± 2.8 mg/dL and the Cr amounted to 0.41 ± 0.09 mg/dL. In the data set with diabetic mice [3] (dose 0.5 mM), this molecule showed a TG of 116 ± 3 mg/dL and a UA of 65 ± 2 µM.

In the case of `Cc1ccc(N2C(=O)c3ccccc3NC2c2c(C)nn(-c3ccccc3)c2Cl)c(C)c1` (stereo not drawn) [Compound 4k, 2-(5-Chloro-3-methyl-1-phenyl-1H-pyrazol-4-yl)-3-(2,4-dimethylphenyl)-2,3-dihydroquinazolin-4(1H)-one], the “Inhibition percent (%), DPPH scavenging” value in data set [1] (conc. 0.2 μg mL^–1) is 67.72 ± 0.2%. The “Inhibition percent (%), DPPH scavenging” value in data set [1] (conc. 0.4 μg mL^–1) is given as 67.80 ± 0.3%. Moreover, the “Inhibition percent (%), DPPH scavenging” value in data set [1] (conc. 0.6 μg mL^–1) was 67.87 ± 0.1%. In data set [1] (conc. 0.8 μg mL^–1), the “Inhibition percent (%), DPPH scavenging” value was determined as 67.95 ± 0.2%. Moreover, the “Inhibition percent (%), DPPH scavenging” value in data set [1] (conc. 1.0 μg mL^–1) was found to be 68.03 ± 0.1%. In the data set with diabetic mice [3] (dose 0.3 mM), the HB came to 8.0 ± 0.2 g/dL, the HCT is reported as 18.1 ± 0.1%, the MCH is 15.8 ± 0.1 ρg and the MCHC is 44.0 ± 0.2 g/dL. In the data set on diabetic mice [3] (dose 0.3 mM), the MCV is given as 44.9 μm^3, the RBC is recorded as 8.05 10^6/mm^3, the RDW was determined as 12.2 ± 0.01% and the WBC is given as 3.15 10^3/mm^3. Moreover, in the data set on diabetic mice [3] (dose 0.3 mM), the Alb was 2.8 ± 0.07 g/dL, the Chlst came out at 64 ± 3.2 mg/dL, the Cr was found to be 0.45 ± 0.05 mg/dL and the TG was 127 ± 2.5 mg/dL. The molecule further showed a UA in the data set with diabetic mice [3] (dose 0.3 mM) of 66 ± 2.7 µM. In the data set on diabetic mice [3] (dose 0.5 mM), the HB was determined as 10.9 ± 0.1 g/dL, the HCT stood at 34.9 ± 0.2%, the MCH is recorded as 15.8 ± 0.1 ρg and the MCHC stood at 41.2 ± 0.2 g/dL. Further, in the data set on diabetic mice [3] (dose 0.5 mM), the MCV is on record as 44.1 μm^3, the RBC was 7.92 10^6/mm^3, the RDW turned out to be 24.8 ± 0.01% and the WBC was 2.8 10^3/mm^3. In the data set with diabetic mice [3] (dose 0.5 mM), this molecule yielded an Alb of 2.8 ± 0.03 g/dL, a Chlst of 60 ± 6 mg/dL, a Cr of 0.42 ± 0.05 mg/dL and a TG of 121 ± 4 mg/dL. The molecule further returned a UA with diabetic mice [3] (dose 0.5 mM) of 67 ± 3.3 µM. Further, the “Mean blood glucose level” value in the data set with diabetic mice [2] (conc. 0.3 mM) is reported as 29 ± 1 mM.

With `Cc1ccc(N2C(=O)c3ccccc3NC2c2c(C)nn(-c3ccccc3)c2Cl)cc1C` (stereo not drawn) [Compound 4l, 2-(5-Chloro-3-methyl-1-phenyl-1H-pyrazol-4-yl)-3-(3,4-dimethylphenyl)-2,3-dihydroquinazolin-4(1H)-one], the “Inhibition percent (%), DPPH scavenging” value in data set [1] (conc. 0.2 μg mL^–1) is 60.14 ± 0.1%; in data set [1] (conc. 0.4 μg mL^–1) it was 60.19 ± 0.2%; in data set [1] (conc. 0.6 μg mL^–1), 60.25 ± 0.2%; in data set [1] (conc. 0.8 μg mL^–1) it was 60.30 ± 0.1%; in data set [1] (conc. 1.0 μg mL^–1), 60.35 ± 0.2%.

For magnolamide, in data set [4], the IC50 is 9.7 µM.

These data come from publication PMC6843711 (ACS Omega, 2019).
